These results are taken from ChEMBL document CHEMBL3585293, “Design, antiviral and cytostatic properties of isoxazolidine-containing amonafide analogues” (Bioorg Med Chem, 2015).

The source made the active and inactive calls. The calls are words filed in the database; no cut-off is given here.

The subject of one data set is Feline coronavirus. Put plainly: Antiviral activity against Feline coronavirus infected in CRFK cells assessed as reduction of virus-induced cytopathogenicity. It is filed as functional, organism-based. The procedure, abridged: (§1)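 Confluent monolayers were infected with 100 CCID50 of virus (1 CCID50 infects 50% of cultures) or 20 PFU. The cultures were then incubated with varying test compound concentrations. Cytopathicity was scored once it was complete in untreated infected controls.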
On the technique in general: Damage to the host cells serves as the signal in cytopathic effect assays.

In the next data set the test system is Influenza A virus. Put plainly: Antiviral activity against Influenza A virus (A/PR/8/34(H1N1)) infected in MDCK cells assessed as reduction of virus-induced cytopathogenicity. It is filed as functional, organism-based. Particulars: A/Puerto Rico/8/1934(H1N1). The gist of the method: (§2)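 MDCK cells, grown confluent in 96-well plates, were infected with influenza A/PR/8 (H1N1), A/HK/7/87 (H3N2) or B/HK/5/72 at 100 CCID50 or 20 PFU and exposed to varying compound concentrations. Cytopathic effect was recorded when it reached completion in untreated virus controls. EC50 is the concentration that halves virus-induced cytopathicity.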

In a further data set the test system is Human respirovirus 3. Put plainly: Antiviral activity against Parainfluenza virus 3 infected in African green monkey Vero cells assessed as reduction of virus-induced cytopathogenicity. It is filed as functional, organism-based. The gist of the method: as §1
The next data set has as its system Influenza A virus H3N2. Put plainly: Antiviral activity against Influenza A virus H3N2 infected in MDCK cells assessed as reduction of virus-induced cytopathogenicity. It is filed as functional, organism-based. The procedure, abridged: as §2
For the next data set, the system named is Felid alphaherpesvirus 1. As to the kind of experiment: Antiviral activity against Feline herpesvirus infected in CRFK cells assessed as reduction of virus-induced cytopathogenicity. It is filed as functional, organism-based. The gist of the method:
as §1

Data set [1] concerns Vesicular stomatitis virus. Put plainly: Antiviral activity against Vesicular stomatitis virus infected in human HeLa cells assessed as reduction of virus-induced cytopathogenicity. It is filed as functional, organism-based. The procedure, abridged: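 Confluent Vero (Coxsackie B4) or HeLa (vesicular stomatitis virus) monolayers in 96-well plates were inoculated with 100 CCID50 virus or 20 PFU and incubated with varying compound concentrations. Cytopathicity was scored once complete in untreated infected controls. […] Two separate experiments were run.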

Another data set concerns Influenza B virus. Put plainly: Antiviral activity against Influenza B virus (B/HK/5/72) infected in MDCK cells assessed as reduction of virus-induced cytopathogenicity. It is filed as functional, cell-based. Particulars: B/Hong Kong/05/1972. The gist of the method:
as §2

For a further data set, the system named is Reovirus sp. As to the kind of experiment: Antiviral activity against Reovirus infected in African green monkey Vero cells assessed as reduction of virus-induced cytopathogenicity. It is filed as functional, organism-based. The gist of the method:
as §1

In a further data set the test system is Human adenovirus 2. Put plainly: Antiviral activity against Human adenovirus 2 infected in HEL cells assessed as reduction of virus-induced cytopathogenicity. It is filed as functional, organism-based. The procedure, abridged: as §1
The subject of a further data set is Sindbis virus. As to the kind of experiment: Antiviral activity against Sindbis virus infected in African green monkey Vero cells assessed as reduction of virus-induced cytopathogenicity. It is filed as functional, organism-based. The gist of the method:
as §1

Data set [2] has as its system Respiratory syncytial virus. As to the kind of experiment: Antiviral activity against Respiratory syncytial virus infected in human Hela cells assessed as reduction of virus-induced cytopathogenicity. It is filed as functional, organism-based. The procedure, abridged: as §1
The nature of data set [3]: Cytotoxicity against HEL cells assessed as alternation of cell morphology by microscopic analysis. It is filed as cell-based. The conditions noted are these: human.
The test system of data set [4] is Cytomegalovirus. As to the kind of experiment: Antiviral activity against Cytomegalovirus Davis infected in HEL cells assessed as reduction of virus-induced cytopathogenicity. The conditions noted are these: Human betaherpesvirus 5, Davis. It is filed as functional, organism-based.
The test system of another data set is CCRF-CEM. As to the kind of experiment: Cytotoxicity against human CEM cells assessed as inhibition of cell proliferation. It is filed as functional, cell-based.
Data set [5] deals with Human alphaherpesvirus 3. As to the kind of experiment: Antiviral activity against Varicella-zoster virus expressing thymidine kinase infected in HEL cells assessed as reduction of virus-induced plaque formation. It is filed as functional, organism-based. The conditions noted are these: Human alphaherpesvirus 3, HEL. The gist of the method:
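Plaque-reduction assay in HEL cells. TK+ VZV strains were Oka and YS; TK- strains were 07-1 and YS-R. Virus input was 100 PFU, with graded compound concentrations. Plaques were counted once formation was complete in untreated infected controls. […] Two independent experiments were run.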

The next data set deals with MDCK. Put plainly: Cytotoxicity against MDCK cells assessed cell viability by MTS assay. It is filed as cell-based, Canis lupus familiaris. The conditions noted are these: dog. The gist of the method: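 Cells were exposed to a range of compound concentrations. Viability was measured by the colorimetric formazan-based MTS assay.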
In general terms: Tetrazolium dyes change colour on reduction, which living cells bring about.

For data set [6], the system named is Human alphaherpesvirus 3. Put plainly: Antiviral activity against thymidine kinase-deficient Varicella-zoster virus infected in HEL cells assessed as reduction of virus-induced plaque formation. It is filed as functional, organism-based. Particulars: Human alphaherpesvirus 3, HEL. The procedure, abridged:
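Plaque-reduction assay in HEL cells. TK+ VZV strains were Oka and YS; TK- strains were 07-1 and YS-R. Virus input was 100 PFU, with graded compound concentrations. Plaques were counted once formation was complete in untreated infected controls. Two independent experiments were run.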

Another data set deals with L1210. As to the kind of experiment: Cytotoxicity against mouse L1210 cells assessed as inhibition of cell proliferation. It is filed as functional, cell-based.
Another data set concerns HeLa. Put plainly: Cytotoxicity against human HeLa cells assessed as inhibition of cell proliferation. It is filed as functional, cell-based.
For data set [7], the system named is Cytomegalovirus. As to the kind of experiment: Antiviral activity against Cytomegalovirus AD-169 infected in HEL cells assessed as reduction of virus-induced cytopathogenicity. It is filed as functional, organism-based. Particulars: Human betaherpesvirus 5, AD-169, HEL.

`CCOP(=O)(OCC)[C@@H]1C[C@@H](CN2C(=O)c3cccc4cc([N+](=O)[O-])cc(c34)C2=O)ON1C` (relative stereo): the outcome (with Feline coronavirus; in the data set with Influenza A virus; with Human respirovirus 3; in the data set with Influenza A virus H3N2; in the data set on Felid alphaherpesvirus 1; in [1]) was inactive. Also, the result (with Influenza B virus; with Reovirus sp.; in the data set with Human adenovirus 2; in the data set with Sindbis virus; in [2]) was inactive.
For orientation: EC50 means the concentration needed to bring the measured effect to its halfway point. As usually defined, the IC50 is the concentration at which inhibition is half-maximal. A word on the CC50: it is the concentration that lowers cell viability or growth by half. In the case of `CCCN1C(=O)c2cccc3cc(NC(=O)[C@@H]4C[C@@H](P(=O)(OCC)OCC)N(C)O4)cc(c23)C1=O` (racemic), the MCC in data set [3] is above 100 µM. Besides, the half-maximal effective concentration (EC50) is 45 µM with Cytomegalovirus [4], 28 µM in the data set with Human alphaherpesvirus 3 [5], 40 µM with Human alphaherpesvirus 3 [6] and above 20 µM in the data set on Cytomegalovirus [7]. The IC50 with CCRF-CEM amounted to 28 µM; with L1210, 41 µM; in the data set with HeLa, 74 µM. This compound displayed a half-maximal cytotoxic concentration (CC50) with MDCK of 46.2 µM.
Regarding `CCOP(=O)(OCC)[C@@H]1C[C@H](CN2C(=O)c3cccc4cc(NC(C)=O)cc(c34)C2=O)ON1C` (relative stereo), the result (in the data set on Feline coronavirus; in the data set on Influenza A virus; with Human respirovirus 3; in the data set on Influenza A virus H3N2; in the data set with Felid alphaherpesvirus 1; in data set [1]) was inactive. In addition, the result (in the data set on Influenza B virus; in the data set on Reovirus sp.; in the data set on Human adenovirus 2; in the data set with Sindbis virus; in [2]) was inactive.
`COc1cccc(N2CCN(C3=Nc4c(F)cccc4[C@H](CC(=O)O)N3c3cc(C(F)(F)F)ccc3OC)CC2)c1` [LETERMOVIR]: the EC50 in the data set with Cytomegalovirus [7] came out at 0.0046 µM.
With `O=c1[nH]cc(F)c(=O)[nH]1` [FLUOROURACIL], the concentration for half-maximal inhibition (IC50) with L1210 came to 0.33 µM.
Regarding `CCOP(=O)(OCC)[C@@H]1C[C@H](CN2C(=O)c3cccc4cc(N)cc(c34)C2=O)ON1C` (relative stereo), the result (with Feline coronavirus; in the data set with Influenza A virus; in the data set with Human respirovirus 3; in the data set on Influenza A virus H3N2; in the data set on Felid alphaherpesvirus 1; in [1]) was inactive. Further, the result (in the data set on Influenza B virus; in the data set on Reovirus sp.; with Human adenovirus 2; in the data set with Sindbis virus; in data set [2]) was inactive.
Regarding `CCOP(=O)(OCC)[C@@H]1C[C@@H](C(=O)Nc2cc3c4c(cccc4c2)C(=O)N(CC(C)C)C3=O)ON1C` (relative stereo), the MCC in data set [3] is above 100 µM. Moreover, the EC50 with Cytomegalovirus [4], with Human alphaherpesvirus 3 [5], in the data set with Human alphaherpesvirus 3 [6] and in the data set on Cytomegalovirus [7] was above 100 µM throughout. In addition, the IC50 stood at 48 µM in the data set on CCRF-CEM, 72 µM with L1210 and 56 µM in the data set with HeLa. Also, in the data set on MDCK, the CC50 was above 100 µM.
For `Nc1nc2c(ncn2COCCO)c(=O)[nH]1` [ACYCLOVIR], the MCC in [3] was above 250 µM.
For `CCOP(=O)(OCC)[C@@H]1C[C@H](CN2C(=O)c3cccc4cccc(c34)C2=O)ON1C` (relative stereo), the outcome (in the data set on Feline coronavirus; in the data set with Influenza A virus; in the data set on Human respirovirus 3; in the data set on Influenza A virus H3N2; in the data set on Felid alphaherpesvirus 1; in data set [1]) was inactive. Besides, the outcome (in the data set with Influenza B virus; in the data set on Reovirus sp.; in the data set on Human adenovirus 2; in the data set on Sindbis virus; in [2]) was inactive.
For `CCOP(=O)(OCC)[C@@H]1C[C@H](CN2C(=O)c3cccc4cc([N+](=O)[O-])cc(c34)C2=O)ON1C` (relative stereo), the result (with Feline coronavirus; with Influenza A virus; in the data set on Human respirovirus 3; with Influenza A virus H3N2; with Felid alphaherpesvirus 1; in data set [1]) was inactive. Also, the outcome (with Influenza B virus; in the data set on Reovirus sp.; with Human adenovirus 2; in the data set on Sindbis virus; in data set [2]) was inactive.
In the case of `CCOP(=O)(OCC)[C@@H]1C[C@@H](C(=O)Nc2cc3c4c(cccc4c2)C(=O)N(CCN(CC)CC)C3=O)ON1C` (racemic), the MCC in data set [3] is at least 100 µM. Further, the EC50 in the data set on Cytomegalovirus [4] is 49 µM; in the data set on Human alphaherpesvirus 3 [5], above 20 µM; in the data set on Human alphaherpesvirus 3 [6] it was above 20 µM; in the data set with Cytomegalovirus [7], 55 µM. Besides, the IC50 in the data set with CCRF-CEM was determined as 21 µM; in the data set on L1210, 11 µM; in the data set on HeLa it was 13 µM. The compound also displayed a CC50 in the data set on MDCK above 100 µM.
`Nc1nc2c(ncn2COC(CO)CO)c(=O)[nH]1` [GANCICLOVIR]: in [3], the MCC was above 100 µM. In addition, the EC50 is 7.1 µM in the data set with Cytomegalovirus [4] and 6.3 µM with Cytomegalovirus [7].
In the case of `CCCCN1C(=O)c2cccc3cc(NC(=O)[C@H]4C[C@@H](P(=O)(OCC)OCC)N(C)O4)cc(c23)C1=O` (racemic), in [3], the MCC was at least 100 µM. The EC50 is above 20 µM with Cytomegalovirus [4], 20 µM in the data set on Human alphaherpesvirus 3 [5], 38 µM in the data set with Human alphaherpesvirus 3 [6] and above 20 µM in the data set on Cytomegalovirus [7]. Moreover, the concentration for half-maximal inhibition (IC50) was found to be 19 µM with CCRF-CEM and 28 µM in the data set on L1210.
`CCOP(=O)(OCC)[C@@H]1C[C@@H](CN2C(=O)c3cccc4cccc(c34)C2=O)ON1C` (relative stereo): the outcome (in the data set on Feline coronavirus; in the data set with Influenza A virus; with Human respirovirus 3; with Influenza A virus H3N2; in the data set with Felid alphaherpesvirus 1; in data set [1]) was inactive. The outcome (in the data set on Influenza B virus; with Reovirus sp.; in the data set with Human adenovirus 2; in the data set with Sindbis virus; in data set [2]) was inactive.
With `CCOP(=O)(OCC)[C@@H]1C[C@@H](CN2C(=O)c3cccc4cc(N)cc(c34)C2=O)ON1C` (relative stereo), the result (in the data set on Feline coronavirus; with Influenza A virus; in the data set on Human respirovirus 3; with Influenza A virus H3N2; in the data set with Felid alphaherpesvirus 1; in data set [1]) was inactive. For the same compound, the result (in the data set with Influenza B virus; with Reovirus sp.; with Human adenovirus 2; in the data set on Sindbis virus; in data set [2]) was inactive.
Turning to `CCOP(=O)(OCC)[C@@H]1C[C@@H](CN2C(=O)c3cccc4cc(NC(C)=O)cc(c34)C2=O)ON1C` (relative stereo), the outcome (in the data set on Feline coronavirus; with Influenza A virus; in the data set with Human respirovirus 3; with Influenza A virus H3N2; in the data set with Felid alphaherpesvirus 1; in data set [1]) was inactive. The outcome (with Influenza B virus; in the data set with Reovirus sp.; with Human adenovirus 2; in the data set on Sindbis virus; in data set [2]) was inactive.
As for `Nc1ccn(C[C@@H](CO)OCP(=O)(O)O)c(=O)n1` [CIDOFOVIR], the MCC in [3] was above 250 µM. In the data set with Cytomegalovirus [4], the EC50 came out at 1.02 µM.
